# Laboratory results published in ChEMBL document CHEMBL1153527, “Discovery of a novel series of quinolone and naphthyridine derivatives as potential topoisomerase I inhibitors by scaffold modification” (J Med Chem, 2009).
# Active and inactive are the calls of the source. The calls are words filed in the database; no cut-off is given here.
# Columns and labels:
# HT-29 [1] = test: Induction of apoptosis in human HT-29 cells assessed as morphological changes at 0.25 ug/mL after 24 hrs by immunostaining; type: functional, cell-based
# Method in brief: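 SKOV3 and HT-29 cells were treated with 0.25 or 5 μg/mL for 24 h. Cell morphology was assessed by microscopy after fixation in 4% formaldehyde and Hoechst 33342 staining (10 μg/mL), against an untreated control.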
# A2780 = test: Cytotoxicity against human A2780 cells after 48 hrs by MTT assay; type: functional, cell-based; conditions: A2780, 48 h
# SK-OV-3 [2] = test: Reduction in topoisomerase 1 expression in human SKOV3 cells by immunocytochemistry; type: functional, cell-based
# Method in brief: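 HT-29 and SKOV-3 cells were grown on slides and treated with compound at several concentrations, with an untreated control. Cells were fixed and permeabilised, and endogenous peroxidase was quenched with 0.3% H2O2/methanol. After blocking with 10% goat serum, slides were stained with anti-Top I (1:100, 10 h), then biotinylated secondary and avidin-biotin-HRP, and developed with DAB.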
# HT-29 [3] = test: Cell cycle distribution in human HT-29 cells assessed as accumulation at S phase upto 10 uM by flow cytometry; type: functional
# Method in brief: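 HT-29 cells were exposed to vehicle or 1, 5 or 10 μM compound for 6, 12, 24 or 48 h. Floating and attached cells were collected, fixed in 70% ethanol and treated with 0.1% Triton X-100. They were stained with PI at 50 μg/mL plus RNaseA at 50 μg/mL for 30 min at room temperature in the dark. FL2 DNA content was read on 10000 cells by flow cytometry. The sub-G1 fraction was taken as apoptotic.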
# K562 = test: Cytotoxicity against p53-deficient human K562 cells after 48 hrs by SRB assay; type: functional, cell-based; conditions: K562, 48 h
# KB = test: Cytotoxicity against human KB cells after 48 hrs by MTT assay; type: functional, cell-based
# HT-29 [4] = test: Induction of apoptosis in human exponentially growing HT-29 cells; type: functional, cell-based; conditions: TDE = time-dependent effect
# SK-OV-3 [5] = test: Induction of apoptosis in human SKOV3 cells assessed as apoptotic cells at 5 ug/mL after 24 hrs by annexin V/propidium iodide-based flow cytometry; type: functional
# Method in brief: (§1)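 SKOV-3 or HT-29 cells (1-5 × 10^6 cells/mL) were incubated with 0, 5 or 10 μg/mL compound for 24 h. They were then washed and stained with EGFP-Annexin V/PI and analysed immediately by flow cytometry. Annexin V+/PI− cells were scored as apoptotic; PI-permeant cells were scored as necrotic.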
# HT-29 [6] = test: Cytotoxicity against human HT-29 cells after 48 hrs by MTT assay; type: functional, cell-based; conditions: HT-29, 48 h
# Method in brief: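 Cells were seeded at about 5 × 10^3 per well, then given serum-free medium containing 0-10 μM test compound for 48 h at 37 °C. MTT was added at 0.5 mg/mL final for 4 h at 37 °C. Formazan was dissolved in DMSO and OD570 read. IC50 values (50% cell death) came from a fitted log concentration-response curve.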
# [7] = Cytotoxicity against p53-deficient human Hep3B cells after 48 hrs by SRB assay; type: functional, cell-based, Hep 3B2
# Method in brief: (§2)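 Cell lines came from CCRC, Taiwan. Cells were seeded at about 5 × 10^3 per well and left overnight. They were then given serum-free medium containing 0-10 μM compound (0.08-10 μM serial dilutions) for 48 h at 37 °C. Cells were fixed with TCA (10% final), stained with SRB (0.4% final), and the dye was dissolved in 10 mM Tris with A515 read. IC50 was taken from a fitted log concentration-response curve.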
# HepG2 = test: Cytotoxicity against human HepG2 cells expressing wild type p53 after 48 hrs by SRB assay; type: functional, cell-based; conditions: HepG2, 48 h; method in brief: as §2
# U-937 = test: Cytotoxicity against human U937 cells expressing p53 mutant after 48 hrs by SRB assay; type: functional, cell-based; conditions: U-937, 48 h
# [8] = biological target: T1, DNA topoisomerase 1 (Homo sapiens) (UniProt P11387); test: Inhibition of DNA topoisomerase 1-mediated supercoiled Escherichia coli pBR322 DNA relaxation upto 25 uM after 30 mins
# T1 sequence (whole entry): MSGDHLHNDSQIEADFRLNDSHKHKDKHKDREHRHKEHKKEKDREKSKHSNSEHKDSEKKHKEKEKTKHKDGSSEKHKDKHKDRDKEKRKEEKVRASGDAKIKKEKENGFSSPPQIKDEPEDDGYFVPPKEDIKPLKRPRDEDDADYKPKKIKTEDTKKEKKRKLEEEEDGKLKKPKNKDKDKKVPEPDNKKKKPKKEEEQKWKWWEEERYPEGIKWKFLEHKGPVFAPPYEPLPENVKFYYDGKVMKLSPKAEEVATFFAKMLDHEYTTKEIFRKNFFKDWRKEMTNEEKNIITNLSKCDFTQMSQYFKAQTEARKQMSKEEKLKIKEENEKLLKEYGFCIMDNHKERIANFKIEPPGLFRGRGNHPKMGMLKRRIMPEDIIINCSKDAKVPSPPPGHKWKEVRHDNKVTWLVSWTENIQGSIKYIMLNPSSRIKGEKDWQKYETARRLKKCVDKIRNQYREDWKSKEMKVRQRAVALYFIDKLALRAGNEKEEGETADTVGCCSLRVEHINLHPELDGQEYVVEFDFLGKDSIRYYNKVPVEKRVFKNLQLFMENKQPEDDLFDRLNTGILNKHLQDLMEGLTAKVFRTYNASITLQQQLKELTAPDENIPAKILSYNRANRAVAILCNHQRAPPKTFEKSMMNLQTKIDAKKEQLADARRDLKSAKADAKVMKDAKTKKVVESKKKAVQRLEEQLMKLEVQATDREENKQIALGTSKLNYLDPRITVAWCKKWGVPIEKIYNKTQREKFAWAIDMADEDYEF
# HT-29 [9] = test: Cytotoxicity against human HT-29 cells expressing p53 mutant after 48 hrs by SRB assay; type: functional, cell-based; conditions: HT-29, 48 h; method in brief: as §2
# SK-OV-3 [10] = test: Induction of apoptosis in human SKOV3 cells assessed as apoptotic cells at 10 ug/mL after 24 hrs by annexin V/propidium iodide-based flow cytometry; type: functional; method in brief: as §1
# HT-29 [11] = test: Antitumor activity against human HT-29 cells xenografted in athymic BALB/c nude mouse at 75 mg/kg, ip for 10 days measured after 30 days relative to placebo control; type: functional; conditions: route intraperitoneal
# Method in brief: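 Female athymic BALB/c nude mice (35-40 days old, 18-22 g). HT-29 tumours first grown from 1 × 10^7 cells injected s.c. in the axillary fossa, then excised and transplanted. Treatment started at 100-300 mm3. Groups of n=6 were dosed i.p. daily in 400 μL: saline for 10 days, 5 mg/kg for 2 days, or 75/150 mg/kg for 10 days. Caliper volume was V=1/2·a·b². Values are relative to start volume, compared with placebo by Student's t test, and mice were killed on day 30.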
# [12] = Cytotoxicity against estrogen receptor-negative human […] cells expressing p53 mutant after 48 hrs by SRB assay; type: functional, cell-based; method in brief: as §2
smiles,measurement,setting,value
CCn1cc(-c2nc3ccc([N+](=O)[O-])cc3o2)c(=O)c2cc(F)c(N3CCNC(C)C3)c(F)c21 (stereo unspecified),Activity,HT-29 [1],Active
same,IC50,A2780,0.2 µM
same,Activity,SK-OV-3 [2],Dose-dependent effect
same,Activity,HT-29 [3],5%
same,IC50,K562,4.6 µM
same,IC50,KB,0.6 µM
same,Activity,HT-29 [4],tde
same,Activity,SK-OV-3 [5],7.4%
same,IC50,HT-29 [6],0.37 µg/mL
same,GI50,[7],1.5 µM
same,IC50,[7],3.9 µM
same,GI50,HepG2,2.8 µM
same,IC50,HepG2,4.5 µM
same,IC50,U-937,1.4 µM
same,inhibition,[8],inactive
same,GI50,HT-29 [9],1 µM
same,IC50,HT-29 [9],5.5 µM
same,Activity,SK-OV-3 [10],13.6%
same,Activity,HT-29 [11],52%
same,GI50,[12],0.7 µM
same,IC50,[12],3.1 µM
